Data published in PMC7286531 (Organic & biomolecular chemistry, 2020).

Tests used:
[1] = Stability in aqueous buffer under air; format: physicochemical; conditions: C188–9: within 4 hours
[2] = test system: STAT3 phosphorylated on tyrosine 705 (pSTAT3); experiment: G-CSF-induced intracellular STAT3 phosphorylation assay in AML cell lines; format: cell-based, human; conditions: Kasumi-1 / Kasumi cells
Outline: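 Kasumi-1 human AML cells (also other AML lines) were exposed to a concentration series of test compound and stimulated with G-CSF to induce STAT3 phosphorylation. Cells were then lysed, and STAT3 phosphorylated on Tyr705 was quantified with a fluorescent anti-pSTAT3 antibody. IC50 was taken from the concentration series; mean ±SD, n = 3.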

COc1ccc(S(=O)(=O)Nc2cc(-c3c(O)ccc4ccccc34)c(O)c3ccccc23)cc1 [C188–9]
stability in aqueous buffer in air, result in words [1]: Significant decomposition
inhibition of G-CSF-induced STAT3 phosphorylation, result in words [2]: exceptionally resistant
